From ChEMBL document CHEMBL3085643, “Synthesis and evaluation in monkey of [(18)F]4-fluoro-N-methyl-N-(4-(6-(methylamino)pyrimidin-4-yl)thiazol-2-yl)benzamide ([(18)F]FIMX): a promising radioligand for PET imaging of brain metabotropic glutamate receptor 1 (mGluR1)” (J Med Chem, 2013)

What was measured:
Hippocampus = assay: Biodistribution in iv dosed rhesus monkey hippocampus by PET analysis; type: ADME, organism-based, Macaca mulatta; settings: in vivo
Summary of the method: (§1)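 Baseline brain PET in rhesus monkey: radioligand given intravenously (4.6–6.58 mCi; specific activity 1.67–4.18 Ci/μmol at injection). Ketamine induction (10 mg/kg, i.m.), then 1.6% isoflurane in O₂; head held in a stereotaxic frame. Scan run 120 min in 33 frames (30 s–5 min). Regional uptake taken from regions of interest, cerebellar grey matter delineated by isocontour, expressed as SUV; decay-corrected.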

Plasma [1] = assay: Biodistribution in rhesus monkey plasma at 5.24 mCi, iv after 60 mins by radio-HPLC analysis; type: ADME, organism-based, Macaca mulatta; settings: in vivo, 1 h
Summary of the method: (§2)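 Single rhesus monkey (7.0 kg) given the radioligand iv (5.24 mCi; 1.4 nmol/kg). Venous blood drawn at 10, 30, 60 and 120 min. Separated plasma analysed by radio-HPLC on a C18 radial-compression column, eluted at 2.0 mL/min with MeOH:H₂O:Et₃N (65:35:0.1). Parent and radiometabolites given as percent of plasma radioactivity; blood-component radioactivity expressed as SUV; decay-corrected.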

[2] = Biodistribution in iv dosed rhesus monkey skull by PET analysis; type: ADME, organism-based, Macaca mulatta; settings: in vivo; summary of the method: as §1
Brain [3] = assay: Biodistribution in iv dosed rhesus monkey brain administered 30 mins prior to […]-challenge by PET analysis; type: ADME, organism-based, Macaca mulatta; settings: in vivo, 0.5 h, in the assay text read “mGluR5 ligand” for “mGluR1 ligand”
Summary of the method: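 Third rhesus monkey (8.1 kg): the mGluR5-selective ligand MTEP (5 mg/kg) given i.v. 30 min after the i.v. [18F] radioligand. Anesthesia was ketamine then isoflurane, with the head in a stereotaxic frame. A 120-min microPET acquisition in 33 frames was run, and regional washout expressed as SUV.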

Brain [4] = assay: Biodistribution in iv dosed rhesus monkey brain administered 30 mins prior to mGluR1 antagonist JNJ-16259685-challenge by PET analysis; type: organism-based, Macaca mulatta; settings: in vivo, 0.5 h
Summary of the method: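 Displacement challenge in a second rhesus monkey: JNJ-16259685 (3 mg/kg) given i.v. 30 min after the i.v. [18F] radioligand injection. Anesthesia was ketamine 10 mg/kg i.m. then 1.6% isoflurane. The brain was scanned with microPET for 120 min in 33 frames, and regional radioactivity expressed as SUV.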

Brain [5] = assay: Biodistribution in iv dosed rhesus monkey brain administered 5 mins post mGluR1 antagonist JNJ-16259685-challenge by PET analysis; type: organism-based, Macaca mulatta; settings: in vivo
Summary of the method: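 Receptor preblock in the baseline monkey on a separate day: JNJ-16259685 (3 mg/kg) given i.v. 5 min before the i.v. [18F] radioligand (4.6–6.58 mCi). Under ketamine/isoflurane anesthesia in a stereotaxic frame, the brain was scanned with microPET for 120 min in 33 frames. Regional time–activity curves expressed as SUV.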

Plasma [6] = assay: Biodistribution in rhesus monkey plasma at 5.24 mCi, iv measured at 31 mins by radio-HPLC analysis; type: ADME, organism-based, Macaca mulatta; settings: in vivo; summary of the method: as §2
[7] = Metabolic stability in rhesus monkey whole blood assessed as compound remaining after 30 mins by radio-HPLC analysis; type: ADME, tissue-based, Macaca mulatta; settings: read-out: Stability
Summary of the method: (§3)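 Radioligand incubated in rhesus monkey whole blood or plasma at room temperature for at least 30 min. Blood lysed with water for 30 s; samples deproteinized with MeCN and spun at 10,000 g. Supernatants analysed by radio-HPLC; precipitates counted to give extraction efficiency. Percent unchanged parent divided by radiochemical purity.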

Plasma [8] = assay: Biodistribution in rhesus monkey plasma assessed as radiometabolite [18F]-D level at 5.24 mCi, iv after 60 mins by radio-HPLC analysis; type: ADME, organism-based, Macaca mulatta; settings: in vivo, 1 h; summary of the method: as §2
[9] = Metabolic stability in rhesus monkey plasma assessed as compound remaining after 30 mins by radio-HPLC analysis; type: ADME, cell-free, Macaca mulatta; settings: read-out: Stability; summary of the method: as §3
Plasma [10] = assay: Biodistribution in rhesus monkey plasma assessed as radiometabolite [18F]-C level at 5.24 mCi, iv after 60 mins by radio-HPLC analysis; type: ADME, organism-based, Macaca mulatta; settings: in vivo, 1 h; summary of the method: as §2
Plasma [11] = assay: Biodistribution in rhesus monkey plasma assessed as radiometabolite [18F]-B level at 5.24 mCi, iv after 60 mins by radio-HPLC analysis; type: ADME, organism-based, Macaca mulatta; settings: in vivo, 1 h; summary of the method: as §2
[12] = Fraction unbound in human plasma by radio-HPLC analysis; type: ADME, cell-free
Blood = assay: Biodistribution in rhesus monkey whole blood at 5.24 mCi, iv up to 150 mins by radio-HPLC analysis; type: ADME, organism-based, Macaca mulatta; settings: in vivo, 2 h, in the assay text read “120 mins” for “150 mins”
Summary of the method: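 Venous blood sampled after iv injection of radioligand (5.24 mCi; 1.4 nmol/kg) in one 7.0 kg rhesus monkey. Whole-blood radioactivity was gamma-counted, decay-corrected and expressed as SUV.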

[13] = Fraction unbound in rhesus monkey plasma by radio-HPLC analysis; type: ADME, cell-free, Macaca mulatta
[14] = Biodistribution in iv dosed rhesus monkey frontal cortex by PET analysis; type: ADME, organism-based, Macaca mulatta; settings: in vivo; summary of the method: as §1
[15] = Biodistribution in iv dosed rhesus monkey thalamus by PET analysis; type: ADME, organism-based, Macaca mulatta; settings: in vivo; summary of the method: as §1
[16] = Biodistribution in iv dosed rhesus monkey cerebellum measured at 2 hrs by PET analysis; type: ADME, organism-based, Macaca mulatta; settings: in vivo; summary of the method: as §1
Plasma [17] = assay: Biodistribution in rhesus monkey plasma assessed as radiometabolite [18F]-E level at 5.24 mCi, iv after 60 mins by radio-HPLC analysis; type: ADME, organism-based, Macaca mulatta; settings: in vivo, 1 h; summary of the method: as §2
[18] = Biodistribution in iv dosed rhesus monkey anterior cingulate by PET analysis; type: ADME, organism-based, Macaca mulatta; settings: in vivo
Summary of the method: (§4)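 Baseline scans in rhesus monkey given the [18F] radioligand i.v. (4.6–6.58 mCi; specific activity 1.67–4.18 Ci/μmol at injection). Ketamine 10 mg/kg i.m. induction, then 1.6% isoflurane/98.4% O2, with the head in a stereotaxic frame. microPET Focus 220 scanning for 120 min in 33 frames (30 s–5 min). Regional uptake, including isocontour-delineated cerebellar grey matter, expressed as SUV.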

[19] = Biodistribution in iv dosed rhesus monkey putamen by PET analysis; type: ADME, organism-based, Macaca mulatta; settings: in vivo; summary of the method: as §1
[20] = Biodistribution in iv dosed rhesus monkey cerebellum measured at 90 mins by PET analysis; type: ADME, organism-based, Macaca mulatta; settings: in vivo, 1.5 h; summary of the method: as §1
Plasma [21] = assay: Biodistribution in rhesus monkey plasma at 5.24 mCi, iv after 2 hrs by radio-HPLC analysis; type: ADME, organism-based, Macaca mulatta; settings: in vivo; summary of the method: as §2
Brain [22] = assay: Biodistribution in iv dosed rhesus monkey brain measured up to 120 mins by PET analysis; type: ADME, organism-based, Macaca mulatta; settings: in vivo, 2 h; summary of the method: as §4
[23] = Octanol-sodium phosphate buffer distribution coefficient, log D of the compound at pH 7.4; type: physicochemical
Summary of the method: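 Measured LogD of the [18F]-labelled compound: distribution between n-octanol and 0.15 M sodium phosphate buffer, pH 7.4; n = 6.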

Plasma [24] = assay: Biodistribution in rhesus monkey plasma assessed as radiometabolite [18F]-A level at 5.24 mCi, iv after 60 mins by radio-HPLC analysis; type: ADME, organism-based, Macaca mulatta; settings: in vivo, 1 h; summary of the method: as §2
[25] = Biodistribution in iv dosed rhesus monkey cerebellum measured at 12 mins by PET analysis; type: ADME, organism-based, Macaca mulatta; settings: in vivo, 0.2 h; summary of the method: as §1

- SUV (Hippocampus): 2.5
- Drug uptake (Plasma [1]): 26%
- Drug uptake [2]: Not Active
- Drug uptake (Brain [3]): Active
- Drug uptake (Brain [4]): Active
- Drug uptake (Brain [5]): Active
- Drug uptake (Plasma [6]): 31%
- remaining at 0.5 h [7]: 98.1%
- Drug uptake (Plasma [8]): 1%
- remaining at 0.5 h [9]: 98.9%
- Drug uptake (Plasma [10]): 10%
- Drug uptake (Plasma [11]): 23%
- fraction unbound [12]: 0.0114
- Drug uptake (Blood): Active
- fraction unbound [13]: 0.0123
- SUV [14]: 2.7
- SUV [15]: 2.9
- SUV [16]: 2.8
- Drug uptake (Plasma [17]): 21%
- SUV [18]: 2.4
- SUV [19]: 2.5
- SUV [20]: 3.32
- Drug uptake (Plasma [21]): Active
- Drug uptake (Brain [22]): Active
- logD [23]: 2.52
- Drug uptake (Plasma [24]): 19%
- SUV [25]: 5.3
Structure (SMILES): CNc1cc(-c2csc(N(C)C(=O)c3ccc([18F])cc3)n2)ncn1
